Only some compounds are listed: those with a hit (about 3.1% of all), similar ones and a draw of the others.
KCNQ1 block – inhibitors of human KCNQ1 channel, primary screen, cell-based, thallium flux, high-throughput. CHO-K1 KCNQ1, FluxOR thallium flux fluorescence; active compounds read high. B-score at 10 µM. 310,000 compounds, 1.3% hits. AID 2642, 2010;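 active means compounds whose thallium flux B-score, printed positive for inhibition, exceeds three library SD while starting fluorescence stays within three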;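 further: channel opened by potassium depolarization with thallium stimulus after 20 min compound exposure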
KCNK9 inh – KCNK9 potassium channel inhibitors, primary screen, HEK293 cells, thallium flux; FluxOR thallium flux fluorescence; active compounds read low; 310,000 compounds, 1.2% hits; B-score at 10 µM;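 active means ratio B-score over 3 SD below the library mean, with starting fluorescence within 5 SD of its mean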;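 further: negative B-score means less thallium flux so channel inhibition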
Target sequence (Q9NPC2 whole entry, looked up): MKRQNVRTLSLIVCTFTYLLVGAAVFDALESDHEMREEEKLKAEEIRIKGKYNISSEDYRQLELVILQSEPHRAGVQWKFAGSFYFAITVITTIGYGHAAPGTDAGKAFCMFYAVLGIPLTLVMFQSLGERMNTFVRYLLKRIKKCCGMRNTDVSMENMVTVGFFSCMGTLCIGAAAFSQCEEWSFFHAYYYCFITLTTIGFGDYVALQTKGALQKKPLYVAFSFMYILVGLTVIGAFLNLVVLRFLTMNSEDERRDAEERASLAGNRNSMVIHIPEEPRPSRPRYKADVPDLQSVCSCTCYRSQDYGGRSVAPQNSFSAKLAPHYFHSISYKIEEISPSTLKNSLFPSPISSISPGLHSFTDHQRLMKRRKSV
hERG rescue – hERG rescue from dofetilide block, primary screen, cell-based, CHO-hERG, FluxOR thallium flux, dofetilide IC70; Voltage-gated inwardly rectifying potassium channel KCNH2 (Homo sapiens), Q12809; dofetilide IC70 present; activation (rescue from dofetilide block), less the hit threshold, % at 10 µM; 310,000 compounds, 0.51% hits;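 active means activation above the mean of controls blocked by dofetilide plus 5 SD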;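 further: thallium influx through hERG after potassium depolarization seen as dye fluorescence rise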
KCNK3 block – human KCNK3 channel inhibitors, primary screen, CHO cells, FluxOR thallium flux, B-score; Potassium channel subfamily K member 3 (Homo sapiens), O14649; FluxOR fluorescence; active compounds read low; B-score at 10 µM; 340,000 compounds, 0.84% hits;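 active means B-score under library mean minus 4 SD, starting fluorescence ratio at most library mean plus 5 SD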;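 further: more negative B-score means stronger inhibition of thallium flux through KCNK3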
KCNQ1 pot – potentiators or activators of KCNQ1 channel, primary screen, cell-based, thallium flux, high-throughput | Potassium voltage-gated channel subfamily KQT member 1 (Homo sapiens), P51787 | CHO-K1 KCNQ1, thallium flux FluxOR fluorescence; active compounds read high | B-score at 10 µM | 310,000 compounds, 0.35% hits;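 active means fluorescence ratio B-score, a plate-corrected score, at least three library SD, with initial intensity B-score within 5 SD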
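Material: CHO-K1 cells stably expressing KCNQ1. Medium: assay buffer for compound exposure, DMSO matched across wells. Reagent: K+/Tl+ depolarizing stimulus. Compound dosing: single-concentration screen. Times: 37 °C overnight plating, 90-min dark dye load, 20-min compound pretreatment. Technique: FluxOR Tl+ flux fluorescence.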
KCNQ1 inh valid – KCNQ1 potassium channel inhibitors, confirmation, cell-based, Tl flux, duplicate; shares compounds with KCNQ1 block; KCNQ1 cell line, FluxOR thallium flux fluorescence; inhibition, % at 10 µM; 1,600 compounds, 93% hits;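 active means primary screen active, with duplicate mean exceeding buffer control mean plus 3 SD of buffer wells, cut at about 28% in these data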;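 further: 0% = buffer control ratio and 100% = XE991 inhibitor control ratio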
CHO Tl flux – thallium flux effects in parental CHO cells, counter-screen for KCNQ1 inhibitor project, cell-based, Tl flux. shares compounds with KCNQ1 block. parental CHO-K1, FluxOR thallium flux fluorescence ratio; active compounds read low; zero means no signal rise above baseline. fluorescence ratio (Tl flux) at 10 µM. 1,600 compounds, 21% hits;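 active means mean of duplicate thallium-flux fluorescence ratios in parental host cells more than 5 SD below the buffer control mean, cut at about 0.38 in these data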;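 further: ratio is peak minus minimum fluorescence divided by baseline fluorescence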
KCNQ2 spec – KCNQ2 channel inhibition, selectivity assay for KCNQ1 inhibitor project, cell-based; AID 651746, 2012; KCNQ2 cells, FluxOR thallium flux fluorescence; shares compounds with KCNQ1 block; 1,600 compounds, 71% hits; inhibition, % at 10 µM;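 active means mean percent inhibition of the KCNQ2 thallium signal more than 5 SD above the buffer-only control wells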;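 further: KCNQ2 expressed in CHO cells; 0% = buffer control wells and 100% = XE-991 inhibitor control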
KCNQ1 KCNE1 spec – KCNQ1/KCNE1 channel inhibition, selectivity assay for KCNQ1 inhibitor project, CHO-K1 cells, thallium flux, FluxOR. shares compounds with KCNQ1 block. FluxOR thallium flux fluorescence. inhibition, % at 10 µM. 1,600 compounds, 77% hits. AID 652147, 2013;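 active means mean percent inhibition of duplicate wells above the buffer-only control mean plus 3 SD of those controls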;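 further: 0% = buffer only wells and 100% = XE-991 inhibitor control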
Numbers without * were called inactive; i = inactive; · = no result given.

SMILES | KCNQ1 block | KCNK9 inh | hERG rescue | KCNK3 block | KCNQ1 pot | KCNQ1 inh valid | CHO Tl flux | KCNQ2 spec | KCNQ1 KCNE1 spec
CC1C(=O)N2CCCc3cc(NC(=O)C(=O)NCCc4c[nH]c5ccccc45)cc1c32 (stereo unspecified) | 10* | i | -21.9 | i | i | 26.5* | 0.439 | 87.3%* | 57.0%*
CC1=CC2=NC(=O)/C(=C\c3cccn3CCOc3ccccc3)C(=N)N2O1 | i | i | -4.0 | i | i | · | · | · | ·
O=S(=O)(c1ccc(S(=O)(=O)N(Cc2ccc(F)cc2)C2CCCC2)cc1)N1CCCC1 | 6* | i | -8.7 | i | i | 57.0* | 0.499 | i | 94.5%*
COC(=O)c1[nH]c2cc(C)ccc2c1NC(=O)CN1CCCc2ccccc21 | 8* | i | -12.3 | i | i | 71.5* | 0.439 | 93.3%* | 81.5%*
O=C(Nc1ccc(C(F)(F)F)cc1)c1ccc2nc[nH]c2c1 | 6* | i | -18.4 | i | i | 78.0* | 0.491 | 86.3%* | i
CCOc1ccc(S(=O)(=O)NC(C)(C)C)cc1-c1nc2c(C(C)(C)C)nn(C)c2c(=O)[nH]1 | i | i | -12.9 | i | i | · | · | · | ·
COC(=O)c1[nH]c2ccc(Br)cc2c1NC(=O)CN1CCN(C2CCCCC2)CC1 | i | i | -15.6 | i | i | · | · | · | ·
CC(=O)N1CCOc2ccc(S(=O)(=O)Nc3cccc(C)n3)cc21 | i | i | -4.0 | i | i | · | · | · | ·
O=C(COc1ccccc1)Nc1cccc(-c2nc3ccccc3[nH]2)c1 | 6* | i | -15.2 | i | i | 51.5* | 0.475 | 78.0%* | 79.5%*
CCOC(=O)N1CCN(C(=O)c2cc3c(s2)-c2ccc(Cl)cc2S(=O)(=O)C3)CC1 | i | i | -9.3 | i | i | · | · | · | ·
O=C(Nc1ccc(-c2cccc(F)c2)cc1)C1CCCN(Cc2ccccn2)C1 (stereo unspecified) | 6* | i | -23.2 | i | i | 44.0* | 0.4 | 85.7%* | 64.0%*
O=C(N/N=C/C1=C(N2CCOCC2)C(=C\c2ccccc2)/CC1)Nc1ccccc1 | i | i | -4.5 | i | i | · | · | · | ·
Cc1cc(Br)ccc1SCC(=O)NNC(=O)c1ccco1 | · | · | · | i | · | · | · | · | ·
CCOc1ccc(N=C2NC(=O)S/C2=C\c2ccc(N(C)C)cc2)cc1 | 10* | i | -14.7 | i | i | 181.0* | 0.421 | i | i
CCn1c(-c2cc(-c3cccc(OC)c3)nc3ccccc23)n[nH]c1=S | 6* | i | -12.4 | i | i | 80.5* | 0.472 | i | 95.0%*
Cc1ccc(N(CCCCN2C(=O)c3ccccc3C2=O)C(=O)c2ccc(Cl)s2)cc1 | 9* | i | -11.7 | i | i | 78.0* | 0.491 | 70.7%* | 33.5%*
CCc1ccc(-c2cc(-c3n[nH]c(=S)n3CC)c3ccccc3n2)cc1 | i | i | -4.8 | · | i | · | · | · | ·
C=CCNC(=O)c1c(CSc2ccc(Cl)cc2)noc1C(=O)NCCC | i | i | -4.7 | i | i | · | · | · | ·
C=CCNc1ncnc2c1[nH]c1ccc(Cl)cc12 | 7* | i | -9.1 | i | i | 83.5* | 0.523 | i | i
